From PubChem BioAssay
A selection: hits, their analogues and other compounds. The true share with any hit is near 1.2%.
FN deposit inh – fibronectin deposition inhibition. AH1F fibroblasts, Alexa488-fibronectin deposition fluorescence, overnight. inhibition, % at 12.6 µM. actives 0.086% (n = 350,000);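 active = mean inhibition across replicates of 30% or more, regardless of how many single replicates reach that level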
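test system = AH1F fibroblasts assembling fluorescent fibronectin matrix | quantity = 10000 AH1F cells per well | buffer or medium = DMEM plus 2% serum, read in PBS | doses = single dose, pinned | incubation = 1 h cell attachment, overnight exposure to compound and label | detection = fluorescence at 485 nm excitation, 525 nm emission | read-out basis = inhibition from reduced deposited-fibronectin fluorescence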
A3A deaminase – blocks human APOBEC3A ssDNA deamination | recombinant A3A, FAM/TAMRA ssDNA deamination fluorescence | inhibition, % at 20 µM | actives 0.41% (n = 330,000);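 active = at least 40% inhibition at 20 µM here, with at most 30% in a related deaminase screen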
Target sequence (P31941 whole entry, looked up): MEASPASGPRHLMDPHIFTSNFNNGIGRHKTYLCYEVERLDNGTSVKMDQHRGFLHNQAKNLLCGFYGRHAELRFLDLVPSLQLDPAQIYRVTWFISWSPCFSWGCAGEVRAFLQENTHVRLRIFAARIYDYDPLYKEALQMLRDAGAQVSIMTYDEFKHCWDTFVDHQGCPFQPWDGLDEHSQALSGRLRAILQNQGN
APOBEC3G inh – APOBEC3G (human) deaminase inhibition; recombinant A3G, ssDNA deamination FAM/TAMRA fluorescence; inhibition, % at 20 µM; actives 0.28% (n = 330,000); AID 493012;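 active = inhibition of at least 40% at 20 µM, with no more than 30% in the related APOBEC3A deaminase screen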
Target sequence (Q9HC16 whole entry, looked up): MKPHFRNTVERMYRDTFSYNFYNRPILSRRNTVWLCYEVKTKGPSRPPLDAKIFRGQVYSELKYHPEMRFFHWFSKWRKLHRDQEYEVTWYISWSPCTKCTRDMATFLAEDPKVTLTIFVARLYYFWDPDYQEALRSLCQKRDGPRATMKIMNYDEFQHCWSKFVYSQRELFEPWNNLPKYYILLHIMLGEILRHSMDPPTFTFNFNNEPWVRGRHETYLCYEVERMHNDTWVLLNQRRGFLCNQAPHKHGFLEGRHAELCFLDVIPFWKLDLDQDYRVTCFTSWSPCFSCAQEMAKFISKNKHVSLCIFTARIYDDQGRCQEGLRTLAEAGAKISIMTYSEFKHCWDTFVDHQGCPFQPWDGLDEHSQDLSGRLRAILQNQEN
ABHD5 PLIN5 PPI – inhibitors of human ABHD5-perilipin-5 interaction; Q00G26+Q8WTS1; Split G. princeps luciferase complementation, luminescence, 4 h; inhibition, % at 4 µM; AID 602281; actives 0.78% (n = 360,000);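 active = inhibition above the mean inhibition across every tested compound plus 3 SD, cut at about 22% in these data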
APOBEC3A confirm – confirmation of human APOBEC3A DNA deaminase inhibitors | shares compounds with A3A deaminase | recombinant A3A, ssDNA deaminase UDG fluorescence assay | inhibition, % at 20 µM | actives 63% (n = 1,400);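 active = inhibition reaching a set limit, 80% of the first screen's cutoff, at 20 µM in any replicate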
UDG ctr A3A – UDG inhibition in APOBEC3A counter-screen; 1,000 tested, under 10 active; shares compounds with A3A deaminase; UDG counterscreen, FAM/TAMRA uracil oligo fluorescence; inhibition, % at 20 µM; call rule not given here
Of the large screens only hits and unclear results are named; the others gave an inactive call (follow-up assays come after a bar, where shown).

Cc1nnc(SCC(=O)Nc2ccc3c(c2)OCCO3)n1N	none (no result: FN deposit inh)
CC1CC(C)C[N+](=C2C=C(N3CCCC3)CC(C)(C)C2)C1 (configuration not stated)	none (no result: A3A deaminase, APOBEC3G inh)
O=C(C[C@H]1CC[C@H]2[C@@H](COC[C@@H](O)CN2S(=O)(=O)c2ccc(Cl)cc2)O1)NCCN1CCCC1	none (no result: A3A deaminase, APOBEC3G inh, ABHD5 PLIN5 PPI)
CC1(C)CC(N2CCN(c3ccccc3)CC2)=CC(=[N+]2CCCC2)C1	A3A deaminase 44.1 | APOBEC3A confirm 66.0 | UDG ctr A3A inactive
CCn1c(-c2ccc(OC)c(OC)c2)n[nH]c1=S	none (no result: FN deposit inh)
CC1=NC(=O)C(N=Nc2cccc(C(=O)O)c2)N1c1ccccc1 (configuration not stated)	A3A deaminase 42.5 (no result: FN deposit inh) | APOBEC3A confirm 63.2 | UDG ctr A3A inactive
O=C(COC(=O)c1cc2c(s1)CCCC2)Nc1ccc(Cl)cn1	none
N#C/C(=C\c1cccc(O)c1)C(=O)N1CCCCC1	none
COc1ccc(NC(=O)COC(=O)c2cc3c(s2)CCC3)cc1	A3A deaminase 41 (no result: FN deposit inh) | APOBEC3A confirm 32 | UDG ctr A3A inactive
COc1ccc([C@@H]2CC=CC[C@@H](C)Oc3ccccc3C(=O)N(C)[C@@H](C)C(=O)N2)c(OC)c1 (mixture of isomers)	none (no result: A3A deaminase, APOBEC3G inh, ABHD5 PLIN5 PPI)
CC(C)[C@@H]1CC=CC[C@@H](C)Oc2ccccc2C(=O)N(C)[C@H](C)C(=O)N1 (mixture of isomers)	none (no result: A3A deaminase, APOBEC3G inh, ABHD5 PLIN5 PPI)
Cc1ccc(C)c(N)c1	none (no result: FN deposit inh)
Cc1ccccc1N(C(=O)Cc1c[nH]c2ccccc12)C(C(=O)NC1CCCCC1)c1ccco1 (configuration not stated)	none
Cc1ccc(SC(C)C(=O)NCc2ccncc2)cc1 (configuration not stated)	A3A deaminase 49.8 | APOBEC3A confirm inactive
C[C@@H]1CN([C@H](C)CO)S(=O)(=O)c2ccc(C#CC3CC3)cc2O[C@H]1CN(C)C(=O)c1cccnc1	none (no result: A3A deaminase, APOBEC3G inh, ABHD5 PLIN5 PPI)
CCN1C(=NCCOC)N[C@@H](c2cccs2)C(C(=O)OC)=C1C	A3A deaminase 58 | APOBEC3A confirm 67 | UDG ctr A3A inactive
CCn1nc(NC(C)=O)c2cc3cccc(C)c3nc21	A3A deaminase 76.5 | APOBEC3A confirm 64.5 | UDG ctr A3A inactive
C/C(=C/c1ccccc1)C(=O)N1CCN(c2ccccc2F)CC1	none
CC(=O)NNS(=O)(=O)c1ccccc1[N+](=O)[O-]	A3A deaminase 47.1 | APOBEC3A confirm inactive | UDG ctr A3A inactive
CCCCCCNC(=O)c1cc(-c2ccco2)nc2ccccc12	A3A deaminase 61.6 | APOBEC3A confirm 54.1 | UDG ctr A3A inactive
Nn1c(SCC(=O)Nc2ccc3c(c2)OCCO3)nnc1C(F)(F)F	A3A deaminase 61 (no result: FN deposit inh) | APOBEC3A confirm inactive
CCN1C(=NCCN2CCOCC2)N[C@@H](c2ccccc2)C(C(=O)OC)=C1C	A3A deaminase 49 | APOBEC3A confirm 52 | UDG ctr A3A inactive
CCc1cc2c(=O)n(Cc3ccco3)c(SCC(=O)NCC3CCCO3)nc2s1 (configuration not stated)	none
O=C(COC(=O)c1ccccc1Nc1cccc(C(F)(F)F)c1)NCc1ccco1	A3A deaminase 42.5 | APOBEC3A confirm 23.2 | UDG ctr A3A inactive
C[C@@H]1COCc2cn(nn2)CC[C@H](Cc2ccccc2)C(=O)N1	none (no result: A3A deaminase, APOBEC3G inh, ABHD5 PLIN5 PPI)
CCN(CC(=O)Nc1ccc(NC(C)=O)cc1)C(=O)c1ccc(NC2CC2)c([N+](=O)[O-])c1	A3A deaminase 52 | APOBEC3A confirm inactive
Cc1ccc(OCc2ccoc2C(=O)O)cc1C	A3A deaminase 41.6 | APOBEC3A confirm 37.4 | UDG ctr A3A inactive
C[C@@H]1CN([C@H](C)CO)C(=O)c2cc(NC(=O)Nc3ccc(C(F)(F)F)cc3)ccc2O[C@@H](C)CCCCO[C@@H]1CN(C)Cc1ccccc1	none (no result: A3A deaminase, APOBEC3G inh, ABHD5 PLIN5 PPI)
Cn1c(SCC(=O)N2CCOCC2)nnc1-c1cccc(NC(=O)c2ccccc2)c1	A3A deaminase 64.4 (no result: FN deposit inh) | APOBEC3A confirm 65.7 | UDG ctr A3A inactive
Cc1nc2cc(C(=O)O)ccc2n1-c1ccccc1	none
COCCN=C1N[C@@H](c2ccccc2)C(C(=O)OC)=C(C)N1Cc1ccccc1	none
CCN(CC)CC(O)Cn1c2ccccc2c2ccccc21 (configuration not stated)	none (no result: FN deposit inh)
CC1=CC(C)(C)[N+](C)=CN1c1ccccc1	A3A deaminase 57.4 | APOBEC3A confirm 70.4 | UDG ctr A3A inactive
O=C(CN1CCOCC1)NCC[C@H]1CC[C@H](NC(=O)Nc2ccc(C(F)(F)F)cc2)[C@@H](CO)O1	none (no result: A3A deaminase, APOBEC3G inh, ABHD5 PLIN5 PPI)
COC(=O)c1[nH]c2ccc(Br)cc2c1NC(=O)CN1CCN(C2CCCCC2)CC1	A3A deaminase 46.5 | APOBEC3A confirm inactive
CCNC(=O)Cn1cc(C#N)c2ccccc21	A3A deaminase 53.5 (no result: FN deposit inh) | APOBEC3A confirm inactive
CO[C@@H]1CN(C)C(=O)c2cc(NC(=O)c3nc4ccccc4s3)ccc2OC[C@@H](C)N(Cc2cccnc2)C[C@@H]1C	none (no result: A3A deaminase, APOBEC3G inh, ABHD5 PLIN5 PPI)
Cc1cc(C)cc(N(C(=O)c2csnn2)C(C(=O)NC(C)(C)C)c2cccs2)c1 (configuration not stated)	A3A deaminase 68 (no result: FN deposit inh) | APOBEC3A confirm inactive | UDG ctr A3A inactive
O=C(Nc1ccc2ncccc2c1)c1ccccc1Cl	A3A deaminase 46.1 | APOBEC3A confirm 74.6 | UDG ctr A3A inactive
CN(C)CCCN(C(=O)COc1ccc(Cl)cc1)c1nc2cc3c(cc2s1)OCCO3	none
Cc1ccc(NC(=O)c2cc([N+](=O)[O-])ccc2N2CCOCC2)cc1S(=O)(=O)N1CCOCC1	A3A deaminase 42 | APOBEC3A confirm inactive
CC(=O)N(C)C[C@H]1Oc2cc(-c3ccc(C#N)cc3)ccc2S(=O)(=O)N([C@H](C)CO)C[C@H]1C	none (no result: A3A deaminase, APOBEC3G inh, ABHD5 PLIN5 PPI)
CCOc1ccc(NC(=O)CN(C)C(=O)c2ccc(NC3CC3)c([N+](=O)[O-])c2)cc1OCC	none
CCOC(=O)CC(NS(=O)(=O)c1ccc2[nH]cc(C(=O)O)c(=O)c2c1)c1ccc(OCC)c(OC)c1 (configuration not stated)	A3A deaminase 46.7 | APOBEC3A confirm 32.6
COc1ccc(CCNC(=O)C(C)Sc2ccccc2)cc1OC (configuration not stated)	none (no result: FN deposit inh)
COc1ccc(C=NCCC2(O)CC(C)N(C)CC2C)cc1 (configuration not stated)	A3A deaminase 48 | APOBEC3A confirm inactive
O=Cc1cn(-c2ccccc2)nc1-c1cc2c(ccc3ccccc32)oc1=O	A3A deaminase 77 (no result: FN deposit inh) | APOBEC3A confirm inactive | UDG ctr A3A inactive
Cc1ccc(S(=O)(=O)N(C)C[C@@H]2OCCCC[C@H](C)Oc3ccc(NC(=O)Nc4c(C)noc4C)cc3C(=O)N([C@H](C)CO)C[C@@H]2C)cc1	none (no result: A3A deaminase, APOBEC3G inh, ABHD5 PLIN5 PPI)
CC(C)N(C(=O)[C@H]1C[C@H](CC(=O)NCCc2ccccn2)C(=O)N2CCc3c([nH]c4cc(-c5ccco5)ccc34)[C@]12C)C(C)C	none
CCOC(=O)c1ccc2c(c1)[n+](CC)c(C)n2-c1ccccc1	A3A deaminase 75 (no result: FN deposit inh) | APOBEC3A confirm 85 | UDG ctr A3A inactive
O=C(Nc1ccc2c(c1)[C@H]1C[C@H](CC(=O)N3CCc4ccccc4C3)O[C@@H](CO)[C@H]1O2)Nc1ccccc1F	none (no result: A3A deaminase, APOBEC3G inh, ABHD5 PLIN5 PPI)
